Legend:
Format in all cases: functional
[1] = Growth inhibition of human leukemia cells after 48 hrs; conditions: Leukemia cell
In short: (§1)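 NCI in vitro disease-oriented human tumor cell line screen. Compounds passing a one-dose primary assay (MCF-7, NCI-H460, SF-268; pass = growth of any line reduced to 32% or less) were tested on the 60-line panel over a 5-log dose range. Compounds were dissolved in DMSO, with under 1% DMSO in final dilutions, and tested in duplicate at 6×10^4 cells/ml. Cells were incubated at 37 °C in 5% CO2 for 48 h, then diluted 10-fold in saline and counted with a Coulter counter, with counts corrected for dilution. Controls held PBS/DMSO at identical dilutions. GI50 was reported per line and as subpanel/full-panel mean-graph midpoint.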

NSCLC = test: Growth inhibition of human NSCLC cells after 48 hrs; in short: as §1
[2] = Growth inhibition of human Colon cancer cells after 48 hrs; conditions: Cancer cell lines; in short: as §1
[3] = Growth inhibition of human CNS cancer cells after 48 hrs; conditions: Cancer cell lines; in short: as §1
[4] = Growth inhibition of human melanoma cells after 48 hrs; conditions: Melanoma cell; in short: as §1
[5] = Growth inhibition of human ovarian cancer cells after 48 hrs; conditions: Cancer cell lines; in short: as §1
[6] = Growth inhibition of human renal cancer cells after 48 hrs; conditions: Cancer cell lines; in short: as §1
[7] = Growth inhibition of human prostate cancer cells after 48 hrs; conditions: Cancer cell lines; in short: as §1
[8] = Growth inhibition of human breast cancer cells after 48 hrs; conditions: Cancer cell lines; in short: as §1
CCRF-CEM = test: Growth inhibition of human CCRF-CEM cells after 48 hrs; conditions: for CC50: read-out: LC50 (the source's name); in short: as §1
HL-60(TB) = test: Growth inhibition of human HL-60(TB) cells after 48 hrs; conditions: HL-60, 48 h; for CC50: read-out: LC50 (the source's name)
In short: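 NCI 60-cell-line screen over a 5-log dose range. Compounds were dissolved in DMSO, final DMSO under 1%. Duplicate wells were seeded at 6×10^4 cells/ml, with PBS/DMSO vehicle controls at identical dilutions. Cells were incubated 48 h at 37 °C in humidified 5% CO2, diluted 10-fold in saline, and counted by Coulter counter with dilution correction. GI50 read-out.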

K562 = test: Growth inhibition of human K562 cells after 48 hrs; conditions: K562, 48 h; in short: as §1
RPMI-8226 = test: Growth inhibition of human RPMI8226 cells after 48 hrs; conditions: RPMI-8226, 48 h; for CC50: read-out: LC50 (the source's name); in short: as §1
SK-MEL-2 = test: Growth inhibition of human SK-MEL-2 cells after 48 hrs; conditions: SK-MEL-2, 48 h; in short: as §1
UACC-257 = test: Growth inhibition of human UACC257 cells after 48 hrs; conditions: UACC-257, 48 h; in short: as §1
MCF7 = test: Growth inhibition of human MCF7 cells after 48 hrs; conditions: MCF7, 48 h; for CC50: read-out: LC50 (the source's name); in short: as §1
T47D = test: Growth inhibition of human T47D cells after 48 hrs; in short: as §1

CCCCNC(=O)c1cc(I)ccc1NC(=O)c1cccs1
GI50 [1]: 83.8 µM | TGI [1]: > 100 µM | GI50 (NSCLC): 96 µM | TGI (NSCLC): > 100 µM | GI50 [2]: > 100 µM | TGI [2]: > 100 µM | GI50 [3]: > 100 µM | TGI [3]: > 100 µM | GI50 [4]: > 100 µM | TGI [4]: > 100 µM | GI50 [5]: > 100 µM | TGI [5]: > 100 µM | GI50 [6]: > 100 µM | TGI [6]: > 100 µM | GI50 [7]: > 100 µM | TGI [7]: > 100 µM | GI50 [8]: > 100 µM | TGI [8]: > 100 µM

CCSc1nc(-c2cccs2)nc2ccc(I)cc12
TGI [1]: > 100 µM | GI50 (NSCLC): 84.2 µM | TGI (NSCLC): > 100 µM | GI50 [2]: 94.6 µM | TGI [2]: > 100 µM | GI50 [3]: > 100 µM | TGI [3]: > 100 µM | GI50 [4]: > 100 µM | TGI [4]: > 100 µM | GI50 [5]: 85.2 µM | TGI [5]: > 100 µM | GI50 [6]: > 100 µM | TGI [6]: > 100 µM | GI50 [7]: > 100 µM | TGI [7]: > 100 µM | GI50 [8]: 71.4 µM | TGI [8]: > 100 µM

NS(=O)(=O)c1ccc(-n2c(-c3cccs3)nc3ccc(I)cc3c2=O)cc1
GI50 (CCRF-CEM): 41 µM | TGI (CCRF-CEM): > 100 µM | CC50 (CCRF-CEM): > 100 µM | GI50 (HL-60(TB)): 20 µM | TGI (HL-60(TB)): 64 µM | CC50 (HL-60(TB)): > 100 µM | GI50 (K562): 37 µM | LC50 (concentration killing 50% of cells) (K562): > 100 µM | TGI (K562): > 100 µM | GI50 (RPMI-8226): 25 µM | TGI (RPMI-8226): 62 µM | CC50 (RPMI-8226): > 100 µM | GI50 (SK-MEL-2): 22 µM | LC50 (SK-MEL-2): > 100 µM | TGI (SK-MEL-2): 48 µM | GI50 (UACC-257): 0.05 µM | LC50 (UACC-257): > 100 µM | TGI (UACC-257): 19 µM | GI50 (MCF7): 23 µM | TGI (MCF7): 65 µM | CC50 (MCF7): > 100 µM | GI50 (T47D): 19 µM | LC50 (T47D): 99 µM | TGI (T47D): 44 µM | GI50 [1]: 35.3 µM | TGI [1]: 87.7 µM | GI50 (NSCLC): 24 µM | TGI (NSCLC): 61.3 µM | GI50 [2]: 24.8 µM | LC50 [2]: 87.1 µM | TGI [2]: 59.3 µM | GI50 [3]: 30.3 µM | TGI [3]: 73.8 µM | GI50 [4]: 17.6 µM | TGI [4]: 43 µM | GI50 [5]: 23.5 µM | TGI [5]: 65.1 µM | GI50 [6]: 24.7 µM | TGI [6]: 64.1 µM | CC50 ([6]; read-out: LC50 (the source's name)): 94.1 µM | GI50 [7]: 22.7 µM | TGI [7]: 58.9 µM | GI50 [8]: 23.3 µM | TGI [8]: 62.5 µM

NNC(=O)COc1nc(-c2cccs2)nc2ccc(I)cc12
GI50 (CCRF-CEM): 20 µM | TGI (CCRF-CEM): 88 µM | CC50 (CCRF-CEM): > 100 µM | GI50 (HL-60(TB)): 38 µM | TGI (HL-60(TB)): > 100 µM | CC50 (HL-60(TB)): > 100 µM | GI50 (K562): 37 µM | LC50 (concentration killing 50% of cells) (K562): > 100 µM | TGI (K562): > 100 µM | GI50 (RPMI-8226): 16 µM | TGI (RPMI-8226): 39 µM | CC50 (RPMI-8226): 97 µM | GI50 (SK-MEL-2): 25 µM | LC50 (SK-MEL-2): > 100 µM | TGI (SK-MEL-2): 71 µM | GI50 (UACC-257): < 0.01 µM | LC50 (UACC-257): > 100 µM | TGI (UACC-257): > 100 µM | GI50 (MCF7): 16 µM | TGI (MCF7): 89 µM | CC50 (MCF7): > 100 µM | GI50 (T47D): 2 µM | LC50 (T47D): > 100 µM | TGI (T47D): 22 µM | GI50 [1]: 25.4 µM | TGI [1]: 80.5 µM | GI50 (NSCLC): 19.4 µM | TGI (NSCLC): 59.6 µM | GI50 [2]: 24.3 µM | TGI [2]: 66.9 µM | GI50 [3]: 20.7 µM | TGI [3]: 62.1 µM | GI50 [4]: 19.4 µM | TGI [4]: 51.1 µM | GI50 [5]: 22.3 µM | TGI [5]: 72.5 µM | GI50 [6]: 23.1 µM | TGI [6]: 71.1 µM | GI50 [7]: 23.5 µM | TGI [7]: 75.3 µM | GI50 [8]: 18.7 µM | TGI [8]: 64.7 µM

O=c1[nH]cc(F)c(=O)[nH]1 [FLUOROURACIL]
GI50 [1]: 15.1 µM | TGI [1]: > 100 µM | GI50 (NSCLC): > 100 µM | TGI (NSCLC): > 100 µM | GI50 [2]: 8.37 µM | TGI [2]: > 100 µM | GI50 [3]: 72.1 µM | TGI [3]: > 100 µM | TGI [4]: > 100 µM | TGI [5]: > 100 µM | TGI [6]: > 100 µM | TGI [7]: > 100 µM | TGI [8]: > 100 µM

Reference: ChEMBL document CHEMBL1158347, “Substituted quinazolines, part 3. Synthesis, in vitro antitumor activity and molecular modeling study of certain 2-thieno-4(3H)-quinazolinone analogs” (2009)
